The IC50 is the point on the concentration scale where inhibition reaches its midpoint.

SMILES strings stand for the structures. Activity calls are given as the source filed them. The rule behind the calls is not given here.

Data on 34 molecules can be found in ChEMBL document CHEMBL4152283, “Discovery of potent and novel smoothened antagonists via structure-based virtual screening and biological assays” (Eur J Med Chem, 2018).

Assay [1] concerns the target Protein smoothened (Mus musculus, UniProt P56726). Description: Antagonist activity at Smo receptor in mouse NIH/3T3 cells harboring GRE-Luc assessed as inhibition of SAG-induced Hh signaling pathway co-incubated with SAG measured after 48 hrs by luciferase reporter gene assay. Background: A reporter such as luciferase makes a cellular process visible.
Assay [2] concerns the target T1, Protein smoothened (Homo sapiens, UniProt Q99835). Description: Displacement of BODIPY-Cyclopamine from human HA-tagged Smo receptor expressed in human U2OS cells at 3 to 1000 nM by DAPI staining based fluorescence microscopic method. The class given is cell-based. An outline of the steps:
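Puromycin-selected U2OS clone expressing HA-tagged human Smo, seeded 10,000 cells/well in 10% serum DMEM and cultured 48 h at 37 °C. Cells fixed in 4% PFA for 20 min, DAPI (5 µg/mL) for 10 min, PBS washes, then 2 h at room temperature with 100 nM BODIPY-cyclopamine plus serially diluted compound. PBST washes, automated high-content fluorescence imaging, data normalized to GDC-0449. Sigmoidal fit for IC50. Ki by Cheng-Prusoff using probe Kd 255 ± 57 nM.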

The target of assay [3] is T1, Protein smoothened. Description: Antagonist activity at Smo receptor (unknown origin). The class given is functional.

Chain of Protein smoothened (Mus musculus, UniProt P56726) (P56726 whole entry): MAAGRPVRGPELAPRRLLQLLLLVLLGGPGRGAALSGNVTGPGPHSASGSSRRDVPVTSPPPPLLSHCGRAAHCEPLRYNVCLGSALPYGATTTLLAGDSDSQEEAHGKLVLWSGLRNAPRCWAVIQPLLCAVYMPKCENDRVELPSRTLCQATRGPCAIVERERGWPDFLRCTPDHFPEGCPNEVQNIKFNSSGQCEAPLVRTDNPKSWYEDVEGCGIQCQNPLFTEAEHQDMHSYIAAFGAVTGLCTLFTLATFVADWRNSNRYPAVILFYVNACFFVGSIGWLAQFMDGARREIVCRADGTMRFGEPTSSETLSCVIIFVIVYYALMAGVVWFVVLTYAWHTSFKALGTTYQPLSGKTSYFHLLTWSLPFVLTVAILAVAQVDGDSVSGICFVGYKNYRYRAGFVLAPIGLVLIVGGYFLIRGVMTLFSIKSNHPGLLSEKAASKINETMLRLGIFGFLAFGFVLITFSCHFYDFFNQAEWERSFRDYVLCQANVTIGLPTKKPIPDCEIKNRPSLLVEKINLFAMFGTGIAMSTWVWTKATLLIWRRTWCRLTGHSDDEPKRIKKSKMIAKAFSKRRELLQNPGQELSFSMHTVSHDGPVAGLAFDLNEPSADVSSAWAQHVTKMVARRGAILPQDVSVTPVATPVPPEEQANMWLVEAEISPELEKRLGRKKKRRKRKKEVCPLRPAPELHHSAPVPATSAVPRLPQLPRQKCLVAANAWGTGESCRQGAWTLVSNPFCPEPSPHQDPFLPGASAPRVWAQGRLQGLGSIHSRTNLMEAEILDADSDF
T1 sequence (Q99835 whole entry): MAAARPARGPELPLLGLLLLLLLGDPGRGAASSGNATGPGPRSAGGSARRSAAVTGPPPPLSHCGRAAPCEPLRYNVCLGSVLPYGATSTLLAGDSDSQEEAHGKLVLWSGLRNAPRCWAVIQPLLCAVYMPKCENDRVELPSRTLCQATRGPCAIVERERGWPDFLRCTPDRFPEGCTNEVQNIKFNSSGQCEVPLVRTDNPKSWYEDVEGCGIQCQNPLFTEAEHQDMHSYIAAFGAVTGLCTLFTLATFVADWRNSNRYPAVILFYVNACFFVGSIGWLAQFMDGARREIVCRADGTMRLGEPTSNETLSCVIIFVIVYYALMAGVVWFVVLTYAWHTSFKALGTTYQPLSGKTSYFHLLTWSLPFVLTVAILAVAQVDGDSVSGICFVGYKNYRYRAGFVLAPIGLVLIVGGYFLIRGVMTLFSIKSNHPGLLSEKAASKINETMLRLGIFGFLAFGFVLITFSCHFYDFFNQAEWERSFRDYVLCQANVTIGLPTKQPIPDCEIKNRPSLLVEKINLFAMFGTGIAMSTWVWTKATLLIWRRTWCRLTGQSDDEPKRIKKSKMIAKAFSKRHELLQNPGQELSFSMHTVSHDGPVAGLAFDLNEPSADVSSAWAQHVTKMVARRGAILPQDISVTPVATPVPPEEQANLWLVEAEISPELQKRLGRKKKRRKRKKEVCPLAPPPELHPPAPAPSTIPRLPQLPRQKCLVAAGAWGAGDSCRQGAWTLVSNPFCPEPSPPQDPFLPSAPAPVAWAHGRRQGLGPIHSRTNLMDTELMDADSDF

As for `COc1ccc(-n2nc(C(=O)NCC(=O)Nc3nc4ccccc4s3)c3ccccc3c2=O)cc1`, the IC50 at Protein smoothened [1] was more than 10 µM. Same read-out and setting: the result for `CN(C(=O)Cn1c(=O)n(CCCC(=O)NCc2ccccc2)c(=O)c2sccc21)c1ccccc1` reads more than 10 µM; that for `O=C(Nc1cccc(N2CCCN(Cc3ccc(F)c(F)c3)C2=O)c1)OCc1ccccc1`, 1.2 µM. The same measure, in the same setting: the result for `Cc1ccc(NCc2cccn2-c2nnc(N3CCC(C(=O)NC4CCCCC4C)CC3)s2)nc1` (stereo not given) reads 0.058 µM; that for `Cc1ccc(NCc2cccn2-c2nnc(N3CCC(C(=O)NC4CCCCC4)CC3)s2)cc1`, 0.66 µM; that for `COc1ccc2[nH]cc(CCNC(=O)c3ccccc3NC(=O)c3nsc4ccccc34)c2c1`, more than 10 µM. Take `Cc1ccc(NCc2cccn2-c2nnc(N3CCC(C(=O)NC4CC4)CC3)s2)cc1`: the IC50 on Protein smoothened [1] came to 4.2 µM. `CC1Cc2ccccc2N1C(=O)c1ccc(=O)n(CCC(=O)N2CCN(c3ccccc3)CC2)n1` (stereo not given): the IC50 on Protein smoothened [1] is 3 µM. Still for that read-out and setting: the result for `Cc1c(C(=O)NC2CCCCC2)sc2ncn(CC(=O)Nc3cccc(C(F)(F)F)c3)c(=O)c12` reads more than 10 µM.

Consider `COc1cc(F)ccc1S(=O)(=O)NCCNc1nc(-c2ccc(F)cc2)nc2ccccc12`, for which, on Protein smoothened [1], the IC50 was more than 10 µM. With `CC(C)c1ccc(NC(=O)c2cc(S(=O)(=O)N3CCN(c4ccccc4F)CC3)ccc2F)cc1`, the IC50 on Protein smoothened [1] is more than 10 µM. Still for that read-out and setting: the figure for `Cc1ccc(NCc2cccn2-c2nnc(N3CCC(C(=O)NCC(C)(C)O)CC3)s2)cc1` is 4.3 µM. In the case of `CCn1cc(C(=O)O)c(=O)c2cc(F)c(N3CCN(C(=S)NC(=O)Cc4ccc(Cl)cc4)CC3)cc21`, the IC50 on Protein smoothened [1] was more than 10 µM. Take `Cc1oc(-c2cccc(Cl)c2)nc1CN1CCC(C(=O)NC2CCCc3ccccc32)CC1` (stereo not given): on Protein smoothened [1], the IC50 came out at 0.95 µM. Still for that read-out and setting: the result for `O=C1CC(NC2CCN(c3ccc(C(F)(F)F)cn3)CC2)C(=O)N1c1ccc(F)cc1` (stereo not given) reads more than 10 µM. Same read-out and setting: the result for `O=C(CSc1nnc(CNC(=O)c2cccs2)n1-c1ccccc1)Nc1nc2ccccc2s1` reads more than 10 µM. Still for that read-out and setting: the result for `Cc1ccc(NCc2cccn2-c2nnc(N3CCC(C(=O)N4CCCC4)CC3)s2)cc1` reads 4.3 µM. For the molecule `Cc1ccc(NCc2cccn2-c2nnc(N3CCC(C(=O)NC4CCCCC4C)CC3)s2)cc1` (stereo not given), the inhibition result at Protein smoothened [2] was “Active”. Moreover, the IC50 at Protein smoothened [1] was found to be 0.047 µM. For `CC1CCN(C(C)CNC(=O)c2ccc3c(c2)NC(=O)C(CS(=O)(=O)Cc2ccc(F)cc2Cl)N3)CC1` (stereo not given), the IC50 at Protein smoothened [1] is more than 10 µM. Same read-out and setting: the figure for `Cc1ccc(-c2cc3c(N4CCC(C(=O)NC(C)c5ccccc5)CC4)nccn3n2)cc1C` (stereo not given) is 4.6 µM; for `Cc1cccc(CNC(=O)Cc2cccc(N(Cc3ccccc3)C(=O)c3ccc(C#N)cc3)c2)c1` it is more than 10 µM. Turning to `Cc1ccc(NCc2cccn2-c2nnc(N3CCC(C(=O)NCC4CC4)CC3)s2)cc1`, the IC50 at Protein smoothened [1] came out at 1.7 µM. Same read-out and setting: the result for `Cc1ccc(NC(=O)CSc2nc3ccc(NC(=O)c4ccccc4Cl)cc3s2)cc1Cl` reads more than 10 µM; that for `Cc1ccc(NCc2cccn2-c2nnc(N3CCC(C(=O)NC4CCCC4)CC3)s2)cc1`, 0.53 µM. For `COc1cc(C(=O)NC(=N)Nc2cccc(NC(=O)c3ccc(-c4ccccc4)cc3)c2)cc(OC)c1OC`, 0.01 µM corresponded to half-maximal inhibition against Protein smoothened [3] (IC50).

As for `Cc1ccc(NCc2cccn2-c2nnc(N3CCC(C(=O)NC(C)C)CC3)s2)cc1`, at Protein smoothened [1], the IC50 was determined as 1.2 µM.

As for `CCNC(=O)C1CCN(c2nnc(-n3cccc3CNc3ccc(C)cc3)s2)CC1`, the IC50 at Protein smoothened [1] is 5.2 µM. Regarding `COc1ccc(Cl)cc1NC(=O)c1ccc(-n2nc(OCc3cccc(F)c3)ccc2=O)cc1`, the IC50 on Protein smoothened [1] is more than 10 µM. The same measure, in the same setting: the result for `Cc1ccc(NCc2cccn2-c2nnc(N3CCC(C(=O)N4CCC(O)C4)CC3)s2)cc1` (stereo not given) reads 7.6 µM; that for `Cc1ccc(NCc2cccn2-c2nnc(N3CCC(C(=O)NCC(C)C)CC3)s2)cc1`, 1.1 µM. For `Cc1ccc(NCc2cccn2-c2nnc(N3CCC(C(=O)NC4CCCCC4C)CC3)s2)cn1` (stereo not given), the IC50 at Protein smoothened [1] worked out at 0.24 µM. `O=C(Nc1ccc(N2CCN(Cc3ccccc3O)CC2)nc1)c1ccccc1C(F)(F)F`: on Protein smoothened [1], the IC50 was 2.4 µM. On to `COc1cccc2c1OC1(C)CC2NC(=O)N1c1cccc(C(=O)N2CCN(c3ccccc3F)CC2)c1` (stereo not given), for which the IC50 on Protein smoothened [1] was more than 10 µM. Same read-out and setting: the result for `CCC(Sc1nnc2c(=O)n(-c3ccc(C)c(C)c3)ccn12)C(=O)Nc1ccccc1C` (stereo not given) reads more than 10 µM.
